DNMT1 block: DNMT1 (human) enzyme inhibition; P26358; DNMT1 molecular beacon, Hinp1I cleavage, fluorescence; inhibition (reported as % activation of signal), % at 10 µM; 0.83% of 360,000 active; in the data active means inhibition above about 50%
STEP block: inhibitors of human striatal-enriched phosphatase STEP; P54829; recombinant STEP, OMFP fluorogenic substrate, fluorescence; inhibition, % at 20 µM; 0.25% of 360,000 active;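 active means inhibition at 20 µM, scaled per plate between control wells, above about 37%, limit read from the data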;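 further: 0% = DMSO with enzyme and substrate and 100% = substrate only without enzyme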
Target sequence (P54829 whole entry, looked up): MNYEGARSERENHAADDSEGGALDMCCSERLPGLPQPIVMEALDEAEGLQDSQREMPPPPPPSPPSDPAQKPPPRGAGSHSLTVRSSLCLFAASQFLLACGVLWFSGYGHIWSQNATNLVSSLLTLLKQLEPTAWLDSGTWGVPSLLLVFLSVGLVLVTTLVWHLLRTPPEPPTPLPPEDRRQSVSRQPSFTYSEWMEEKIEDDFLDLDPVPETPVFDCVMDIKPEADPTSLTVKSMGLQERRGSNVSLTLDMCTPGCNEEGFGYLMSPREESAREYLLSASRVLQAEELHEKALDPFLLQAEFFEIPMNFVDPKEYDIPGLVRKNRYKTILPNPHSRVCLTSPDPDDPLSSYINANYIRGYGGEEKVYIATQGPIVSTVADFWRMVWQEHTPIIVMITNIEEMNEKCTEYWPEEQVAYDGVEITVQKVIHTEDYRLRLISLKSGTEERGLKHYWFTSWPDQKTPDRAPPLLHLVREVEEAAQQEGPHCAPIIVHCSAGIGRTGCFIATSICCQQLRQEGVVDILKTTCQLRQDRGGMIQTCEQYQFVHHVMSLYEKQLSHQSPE
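Material: STEP (striatal-enriched tyrosine phosphatase) enzyme, cell-free | Medium: 50 mM Bis-Tris pH 6.0 with 2.5 mM DTT and 0.005% Tween 20 | Read-out: Percent inhibition scaled to no-enzyme and uninhibited-enzyme controls, plate-pattern corrected | Signal: Fluorescence read at 480 nm ex / 540 nm em | Times: 20 min reaction, room temperature, in the dark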
Scp-1 inhibitor: inhibitors of human Scp-1 phosphatase; 0.88% of 340,000 active; inhibition, % at 20 µM; Q9GZU7; Recombinant Scp1, phosphopeptide, malachite green phosphate absorbance; AID 493091;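 active means inhibition above about 50% at 20 µM, limit read from the data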;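 further: plate controls were DMSO wells with enzyme for no effect and wells lacking enzyme for full effect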
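assay system = SCP-1 phosphatase catalytic domain, residues 76-261 | buffer or medium = 50 mM Tris acetate pH 5.5, 0.005% Tween-20, 10 mM MgCl2 | incubation = enzyme reaction 45 min at room temperature, colour 5 min, stabilisation 30 min | signal = Phosphate-binding colour reagent, absorbance read at 630 nm | measure = % inhibition at 20 µM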
SUMO1-SIM PPI: alters human SUMO1 binding to SIM partners; SUMO1 binding to a labelled peptide, TR-FRET, 1 h; inhibition, % at 20 µM; 0.33% of 360,000 active; AID 602429; in the data active means inhibition above about 37%
Target sequence (P63165 whole entry, looked up): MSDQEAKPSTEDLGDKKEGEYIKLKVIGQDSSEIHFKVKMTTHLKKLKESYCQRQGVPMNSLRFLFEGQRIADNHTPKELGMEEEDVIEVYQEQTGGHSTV
LMPTP block: LMPTP (human) inhibition; recombinant LMPTP-A, OMFP fluorogenic substrate, fluorescence intensity; inhibition, % at 20 µM; 0.22% of 360,000 active; AID 651560;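 active means compounds that cut the enzyme signal by at least half of the control window in the single-dose screen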;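 further: plate controls were DMSO wells with enzyme plus substrate for no effect and substrate without enzyme for full effect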
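Assay system: LMPTP-A phosphatase enzyme | Input: 0.625 nM enzyme | Also added: Fluorogenic phosphatase substrate OMFP at 400 µM final | Compound dosing: One test concentration per compound, 20 µM, with 3% DMSO overall | Schedule: 50 min enzyme reaction at room temperature, protected from light | Signal: Fluorescence intensity | Benchmarks: no-enzyme and uninhibited controls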
Scp-1 conf: Scp-1 (human) inhibition, single-dose confirmed; shares compounds with Scp-1 inhibitor; recombinant SCP-1 catalytic domain, phosphate release, malachite green absorbance; inhibition, % at 20 µM; 61% of 2,500 active;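 further: plate controls were DMSO with enzyme for no effect and buffer wells lacking enzyme for full effect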
Scp-1 MG ctr: counter-screen for Scp-1 inhibitors: colorimetric interference; 2,500 tested, under 10 active; apparent inhibition (interference), % at 20 µM; Colorimetric interference counterscreen, malachite green absorbance 630 nm; shares compounds with Scp-1 inhibitor;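 further: compounds added after enzyme reaction finished so only phosphate colour detection is probed; plate controls were DMSO wells with completed Scp-1 reaction for no effect and substrate wells lacking enzyme for full effect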
Scp-1 Tm shift: binds human Scp-1, shifting its melting temperature; shares compounds with Scp-1 inhibitor; Recombinant SCP1, Sypro Orange thermal shift Tm; thermal shift relative to vanadate control, % at 40 µM; 25% of 1,500 active; AID 540329;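 active means substances whose mean melting-temperature shift, as a percentage of the reference inhibitor's shift, reaches about 5.3%, limit read from the data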;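 further: 0% = Tm of DMSO wells and 100% = Tm with sodium orthovanadate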
Numbers without * were called inactive; . = not tested or not shown. This is a sample that favours compounds with a hit; in the whole collection about 1.7% have one here.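 How the source made its calls, unless noted: active means inhibition of at least 30% at 20 µM; inactive means the rest.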

SMILES	DNMT1 block	STEP block	Scp-1 inhibitor	SUMO1-SIM PPI	LMPTP block	Scp-1 conf	Scp-1 MG ctr	Scp-1 Tm shift
CCOC(=O)N1CCN(c2ccc(S(=O)(=O)N3CCOCC3)cn2)CC1	1	4	80*	-2	-1	-12	-16	.
O=C(Cc1cccs1)Nc1ccc(S(=O)(=O)N2CCCC2)cc1	37	5	59*	-2	7	75*	-7	6.1*
Cn1c(=O)c(=O)n(C)c2cc(S(=O)(=O)CCC(=O)NCc3ccccc3)ccc21	19	2	71*	13	1	11	-13	.
COc1ccc2cc(/C=C/C(=O)N3CCN(CC(=O)N4CCCCCC4)CC3)ccc2c1	-2	-5	-2	-22	-2	.	.	.
COc1ccc(/C=C2\C(=O)NCC(=O)N2C)cc1	0	-2	89*	3	-3	-13	-15	.
O=C(CSc1nnc(-c2ccc(S(=O)(=O)N3CCCC3)cc2)o1)NCc1ccco1	10	-2	62*	3	1	43*	-17	-6
O=c1c(OC2OC(CO)C(O)C(O)C2O)c(-c2ccc(O)c(O)c2)oc2cc(O)cc(O)c12 (centres undefined)	8	-1	-15	-5	0	2	-2	.
COC(=O)c1sc2nc(-c3ccco3)ccc2c1N	-2	16	-4	11	4	.	.	.
CC(=O)Nc1ccc(NC(=O)c2ccc(OCc3c(C)noc3C)cc2)cc1	5	-3	59*	-1	0	-13	-18	.
O=C(CCN1CCc2ccccc2C1)c1ccc2c(c1)OCCO2	0	2	-5	-1	-2	.	.	.
CCc1cc2c(=O)c(-c3cnn(-c4ccccc4)c3)c(C)oc2cc1OCC(=O)Nc1ccc(F)c(F)c1	11	-2	-8	-16	2	.	.	.
CN(C)C(=O)COC(=O)c1ccc(S(=O)(=O)NCc2ccco2)cc1	44	5	75*	5	-1	54*	-10	-16
CCc1cccc(C)c1NS(=O)(=O)Cc1ccccc1	-1	2	-5	-2	0	.	.	.
CCOc1ccccc1C(=O)N(C)Cc1cc2cc(OC)ccc2[nH]c1=O	-1	1	51*	0	-1	-20	-21	.
CC(C[N+](C)(C)C)OC(=O)C1(c2ccccc2)CCCC1 (centres undefined)	0	-3	63*	3	-2	-20	-16	.
COc1ccccc1-n1cnc2c(c1=O)c1nc3ccccc3nc1n2-c1ccc(C)cc1	-6	2	87*	-4	5	34*	-12	-12
O=C(O)CCN1C(=O)/C(=C\c2ccncc2)SC1=S	0	0	-6	-26	1	.	.	.
C/C(=N\N=C(N)N)c1ccc(C)c(C)c1	-1	6	-2	2	0	.	.	.
CCCCCc1ccnc(CC(=O)c2ccc(OC)cc2)c1	0	0	94*	-3	-1	-18	-19	.
N#Cc1ccc(OCC(=O)Nc2cc(S(=O)(=O)N3CCOCC3)ccc2N2CCCC2)cc1	.	.	-2	.	.	.	.	.
O=C(CCc1nc2ccccc2c(=O)[nH]1)NNC(=O)c1cccc(Cl)c1	3	1	62*	10	0	-13	-20	.
O=C(N/N=C/c1ccc([N+](=O)[O-])o1)C(=O)Nc1ccc(C(=O)O)cc1	-3	1	9	-24	4	.	.	.
COc1cc(C(=O)N/N=C/c2sc(=O)n(-c3ccccc3)c2Cl)cc(OC)c1OC	1	5	50*	1	0	-21	-17	.
COc1ccccc1N1CCN(C2CCCN(C(=O)CCN3CCCCO3)C2)CC1 (centres undefined)	0	1	-3	-4	-1	.	.	.
O=C(Nc1ccc(N2CCN(Cc3ccccc3)CC2)cc1)c1ccccc1[N+](=O)[O-]	-4	-2	11	-6	-1	.	.	.
SMILES	DNMT1 block	STEP block	Scp-1 inhibitor	SUMO1-SIM PPI	LMPTP block	Scp-1 conf	Scp-1 MG ctr	Scp-1 Tm shift
CCOc1cccc(=O)c2c(C)n(CC(=O)c3ccccc3)c(C)c12	37	2	2	4	9	.	.	.
COc1nc(=O)n(C2C=CC(=O)O2)cc1F (centres undefined)	32	-1	.	11	1	.	.	.
COc1ccc(CCNC(=O)c2cc(-c3cc(C)ccc3O)n[nH]2)cc1OC	-4	4	-6	2	1	.	.	.
CCN(CC)S(=O)(=O)c1ccc(OC)c(NC(=O)Cc2cccs2)c1	45	2	87*	4	32	74*	-11	6.3*
CC(=O)Nc1ccc(S(=O)(=O)NCC(=O)NNC(=O)COc2ccccc2Cl)cc1	1	0	-3	-1	-1	-25	-26	.
CC(=O)N(CCC(Cc1ccccc1)c1ccco1)Cc1ccco1 (centres undefined)	-9	1	0	3	1	.	.	.
CN(C)S(=O)(=O)c1cccc(NC(=O)COC(=O)/C=C/c2ccco2)c1	32	7	68*	0	2	41*	-13	-19
O=Cc1ccc(OCc2cccc(C(F)(F)F)c2)cc1O	0	8	62*	6	3	-23	-24	.
C=CCN1C(=O)C(=O)N(CC(=O)NCC(=O)Nc2ccc(F)c(F)c2F)C1=O	6	-2	-2	4	-1	-9	-3	.
CCC(C(=O)NC(C)(C)C)N(Cc1ccc(F)cc1)C(=O)c1snc(C(N)=O)c1N (centres undefined)	1	-5	-1	-6	0	.	.	.
COc1cc(NC(=S)N2CCCC(CO)C2)cc(OC)c1 (centres undefined)	5	15	70*	-1	1	-8	-5	.
Cc1ccc(NC(=S)N(CCN2CCOCC2)Cc2cc3cc4c(cc3[nH]c2=O)OCO4)cc1	-4	1	-5	10	-1	.	.	.
COc1ccc(N(CC(=O)NCCSCc2ccco2)S(=O)(=O)c2ccc(C)cc2)cc1	-2	-3	-11	5	1	.	.	.
COc1ccc([C@H]2CC(=O)C=C(c3c(OC)cccc3OC)C2)cc1	2	0	-5	-2	0	.	.	.
O=C(COC(=O)c1ccc(OC(F)(F)F)cc1)Nc1ncccn1	20	-2	82*	11	-1	49*	-6	-5
Cc1ccc(NC(=O)CSc2ccc(-c3ccco3)nn2)cc1	-4	-2	-7	-5	-1	.	.	.

From PubChem BioAssay
